Measurements published in PubChem BioAssay AID2539 (The Scripps Research Institute Molecular Screening Center, 2010).
Calls of active or inactive are those of the source.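 How the source made its calls: active means at least 50% inhibition of the cell reactive oxygen species light signal; inactive means the rest.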

Assays:
Assay in all cases: NADPH oxidase isoform panel inhibitors – cell-based, HEK293 transfected, luminol chemiluminescence, powder samples, selectivity assay for NOX1 inhibitor project, late-stage follow-up (AID 2539)
[1] = target: NADPH oxidase 4 (Homo sapiens) (UniProt Q9NPH5); details: HEK293 transfected NOX2/3/4, luminol ROS chemiluminescence; NOX4; at 10 µM; hits give high values
Procedure, shortened: (§1)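 Material: HEK/293 cells transfected with NOX2, NOX3 or NOX4 plus partner subunits; replication: each compound tested in triplicate; measured by: ROS chemiluminescence; doses: single compound dose of 10 µM; incubation: compounds added 16 h post-transfection, 2 h before probe; also added: luminol plus HRP probe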

[2] = target: NADPH oxidase 2 (Homo sapiens) (UniProt P04839); details: HEK293 transfected NOX2/3/4, luminol ROS chemiluminescence; NOX2; at 10 µM; hits give high values
Procedure, shortened: as §1

[3] = target: NADPH oxidase 3 (Homo sapiens) (UniProt Q9HBY0); details: HEK293 transfected NOX2/3/4, luminol ROS chemiluminescence; NOX3; at 10 µM; hits give high values
Procedure, shortened: as §1

NADPH oxidase 2 (Homo sapiens), sequence (P04839 whole entry, looked up): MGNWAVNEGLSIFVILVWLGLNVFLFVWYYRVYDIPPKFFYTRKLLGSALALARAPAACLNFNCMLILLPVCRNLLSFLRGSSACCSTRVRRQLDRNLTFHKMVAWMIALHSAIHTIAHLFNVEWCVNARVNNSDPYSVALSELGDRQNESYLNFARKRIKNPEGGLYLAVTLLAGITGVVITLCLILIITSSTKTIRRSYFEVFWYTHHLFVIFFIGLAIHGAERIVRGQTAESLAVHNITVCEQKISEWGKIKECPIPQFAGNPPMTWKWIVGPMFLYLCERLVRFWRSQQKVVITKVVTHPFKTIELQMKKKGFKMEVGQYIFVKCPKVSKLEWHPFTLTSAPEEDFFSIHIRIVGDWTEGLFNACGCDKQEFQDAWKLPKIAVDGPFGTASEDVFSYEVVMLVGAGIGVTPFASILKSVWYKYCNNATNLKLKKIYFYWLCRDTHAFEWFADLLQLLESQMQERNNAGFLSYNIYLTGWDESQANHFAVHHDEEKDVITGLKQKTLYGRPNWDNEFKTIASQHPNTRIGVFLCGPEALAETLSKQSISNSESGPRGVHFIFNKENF
NADPH oxidase 4 (Homo sapiens), sequence (Q9NPH5 whole entry, looked up): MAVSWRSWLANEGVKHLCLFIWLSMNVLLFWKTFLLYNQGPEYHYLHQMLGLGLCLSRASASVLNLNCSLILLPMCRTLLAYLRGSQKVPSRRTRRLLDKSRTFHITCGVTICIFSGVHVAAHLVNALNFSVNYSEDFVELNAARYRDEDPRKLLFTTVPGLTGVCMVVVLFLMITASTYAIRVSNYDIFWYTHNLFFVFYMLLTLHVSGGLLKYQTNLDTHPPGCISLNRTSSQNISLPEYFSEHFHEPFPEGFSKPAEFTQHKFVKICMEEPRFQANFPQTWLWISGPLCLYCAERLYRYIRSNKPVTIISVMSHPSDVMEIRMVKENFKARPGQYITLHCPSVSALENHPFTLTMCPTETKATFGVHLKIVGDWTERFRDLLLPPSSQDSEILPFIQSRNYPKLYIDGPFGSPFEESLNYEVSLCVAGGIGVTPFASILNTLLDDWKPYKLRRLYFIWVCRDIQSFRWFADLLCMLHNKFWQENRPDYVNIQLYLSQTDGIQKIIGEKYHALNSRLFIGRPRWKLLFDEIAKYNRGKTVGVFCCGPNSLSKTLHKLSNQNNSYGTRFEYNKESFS
NADPH oxidase 3 (Homo sapiens), sequence (Q9HBY0 whole entry, looked up): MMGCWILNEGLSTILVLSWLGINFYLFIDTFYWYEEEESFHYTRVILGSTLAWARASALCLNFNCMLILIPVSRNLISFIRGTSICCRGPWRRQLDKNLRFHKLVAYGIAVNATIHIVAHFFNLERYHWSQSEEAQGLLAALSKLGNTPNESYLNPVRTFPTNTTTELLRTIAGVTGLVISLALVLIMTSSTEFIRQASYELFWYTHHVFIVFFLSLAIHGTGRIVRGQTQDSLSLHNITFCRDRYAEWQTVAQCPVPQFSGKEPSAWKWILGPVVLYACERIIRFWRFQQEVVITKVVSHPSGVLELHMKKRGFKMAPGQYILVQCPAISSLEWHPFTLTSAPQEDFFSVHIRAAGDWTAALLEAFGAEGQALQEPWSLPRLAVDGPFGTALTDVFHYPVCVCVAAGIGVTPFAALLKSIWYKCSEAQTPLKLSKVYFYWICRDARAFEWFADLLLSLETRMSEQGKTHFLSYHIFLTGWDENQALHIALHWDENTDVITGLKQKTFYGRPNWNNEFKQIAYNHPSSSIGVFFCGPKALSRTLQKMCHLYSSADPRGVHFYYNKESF

| inhibition [1] | inhibition [2] | inhibition [3] | Structure (SMILES) |
| --- | --- | --- | --- |
| 3% (inactive) | 19% (inactive) | 3% (inactive) | CN(C)c1ccc(/C=N/Nc2c(Cl)cncc2Cl)cc1 |
| -24% (inactive) | 2% (inactive) | -24% (inactive) | c1ccc2c(c1)Nc1nc3ccccc3nc1N2 |
| 25% (inactive) | 6% (inactive) | 25% (inactive) | Cc1cc(Cl)ccc1NC(=S)NNC(=S)Nc1ccc(F)cc1 |
| 61% | -7% (inactive) | 61% | COc1cc(-c2nc(-c3ccccc3)c(-c3ccccc3)[nH]2)ccc1O |
| 10% (inactive) | 20% (inactive) | 10% (inactive) | FC(F)(F)c1ccc2c(c1)Nc1ccccc1S2 |
| 52% | 32% (inactive) | 52% | CN(C)c1ccc(NC(=O)Nc2ccc(OCc3ccccc3)cc2)cc1 |
| 3% (inactive) | -3% (inactive) | 3% (inactive) | O=C(Oc1ccccc1N1CCCCC1)c1sc2ccccc2c1Cl |
